Only some compounds are listed: those with a hit (about 1.5% of all), similar ones and a draw of the others.
VLA-4 inh: inhibition in a human VLA-4 binding assay | inhibition, % (about 7 µM as worked out from the volumes in the protocol) | 0.2% of 330,000 active | P13612 | VLA-4 expressing cells, ligand binding flow cytometry; in the data active = inhibition above about 50%
CHT inh: human CHT choline transport inhibition; Q9GZV3; CHT-expressing cells, membrane potential dye, choline response; hits give low values; B-score at 10 µM; 0.86% of 310,000 active; AID 488975;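 active = B-score over 3 SD under the library average, and starting fluorescence ratio not unusually high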;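 also: choline stimulus applied at its EC90 after an EC20 pre-addition; B-score computed on integrated fluorescence ratio after choline addition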
Target sequence (Q9GZV3 whole entry, looked up): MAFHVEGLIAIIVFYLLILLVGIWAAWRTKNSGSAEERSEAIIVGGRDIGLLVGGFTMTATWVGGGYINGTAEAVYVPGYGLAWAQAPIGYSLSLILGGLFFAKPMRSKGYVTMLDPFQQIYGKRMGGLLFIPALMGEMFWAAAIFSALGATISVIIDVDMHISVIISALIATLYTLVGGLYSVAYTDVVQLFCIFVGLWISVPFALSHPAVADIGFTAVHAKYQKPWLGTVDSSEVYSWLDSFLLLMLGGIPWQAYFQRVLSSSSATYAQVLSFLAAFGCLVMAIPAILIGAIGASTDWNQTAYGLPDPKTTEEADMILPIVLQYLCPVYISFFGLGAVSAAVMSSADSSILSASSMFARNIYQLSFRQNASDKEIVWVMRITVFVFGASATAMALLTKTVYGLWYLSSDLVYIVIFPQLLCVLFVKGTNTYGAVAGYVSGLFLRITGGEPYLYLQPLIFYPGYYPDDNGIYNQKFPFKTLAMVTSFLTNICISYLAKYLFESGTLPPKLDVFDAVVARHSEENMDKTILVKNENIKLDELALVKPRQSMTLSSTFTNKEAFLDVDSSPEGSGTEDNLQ
T cell modulator: modulates CD8 T cell binding to vesicles. 2C CD8+ T cell-vesicle binding, flow cytometry; hits give low values. 0.068% of 330,000 active. response (vesicle binding), % at 7 µM;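 active = response, share of CD8 T cells binding vesicles, and their 90th percentile fluorescence all below set limits, cut at about 80% in these data, passing the limit was not always enough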;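 also: values below 100% mean blocked vesicle binding to the CD8+ T cells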
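Material: murine 2C transgenic CD8+ T lymphocytes / Also added: QL9-peptide-loaded Drosophila micro-vesicles bearing Ld, ICAM-1 and B7-1 / Schedule: binding step 1.5 h, 37 °C, antibody labelling 20 min, ice / Signal: flow cytometry, PE anti-B7-1 (FL2) versus Alexa647 anti-CD8 (FL8), PFA-fixed / Evaluation: percent CD8+ FL2 mean versus row control / Benchmarks: naked versus QL9-loaded vesicles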
CHT PAM: allosteric activators of human choline transporter CHT; CHT-expressing cells, membrane potential dye, choline EC20; hits give high values; LV-AA mutant CHT in HEK293 cells; 0.49% of 310,000 active; B-score at 10 µM; Q9GZV3;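 active = initial fluorescence not abnormally high and integrated response B-score, plate-corrected, over 3 SD above library mean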
CHT inh conf: human CHT inhibition, confirmatory screen | shares compounds with CHT inh | CHT-expressing cells, choline membrane potential dye; LV-to-AA substituted CHT, HEK293 cells | CHT activity remaining % of control (hits give low values), % at 10 µM | 70% of 2,400 active | AID 493221;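 active = choline transporter activity left, mean of duplicates at 10 µM, below buffer-only control mean minus 3 SD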;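 also: depolarization triggered by choline at its EC90 following an EC20 pre-addition; 0% = hemicholinium-3 full block and 100% = buffer-only control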
HEK293 MPD ctr: activity in parental HEK293 cells lacking CHT | shares compounds with CHT inh | AID 493222 | membrane potential dye, choline response; active = decrease or increase beyond buffer ±3SD | 4% of 2,400 active | membrane potential ratio readout (active if shifted either direction beyond buffer ±3SD; no single direction) at 10 µM;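 also: parental cells lack the transporter so any hit is non-specific; ratio is peak minus trough fluorescence over baseline after EC90 choline challenge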
The depositor's hits bear a star; i = inactive; nt = not tested or not shown.

SMILES	VLA-4 inh	CHT inh	T cell modulator	CHT PAM	CHT inh conf	HEK293 MPD ctr
O=C(NC1CCN(Cc2ccc(Cl)cc2)CC1)c1cn(-c2ccccc2)nc1-c1cccnc1	5	nt	604	nt	nt	nt
CCN(CC)c1ccc(-c2nnc(SCC(=O)N(CCOC)c3c(N)n(CC(C)C)c(=O)[nH]c3=O)o2)cc1	3	i	398	i	nt	nt
Cc1ccc(S(=O)(=O)C2(C(=O)Nc3ccc(F)cc3)CC2)cc1	17	i	400	i	nt	nt
Cc1ccc(NC(=O)Cn2cc(C=O)c3ccccc32)cc1	8	i	97	i	nt	nt
CC1CCCN(CCCNC(=O)c2nn(C)c3c2CSc2ccccc2-3)C1 (centres undefined)	2	-6.2*	i	i	23%*	i
CC(=O)C(Sc1nn(C)c(=S)s1)C(=O)Nc1ccccc1 (centres undefined)	-11	-5.4*	233	i	49%*	i
CC(Sc1ccsc1[N+](=O)[O-])C(=O)N1CCN(c2ccccn2)CC1 (centres undefined)	-3	i	206	i	nt	nt
O=C1c2cccc(OCC(=O)N3N=C(c4cccs4)CC3c3ccc(F)cc3)c2CCN1Cc1cccnc1 (centres undefined)	7	i	147	i	nt	nt
O=[N+]([O-])c1cc(Cl)ccc1-c1nc(-c2ccncc2)no1	2	i	301	i	nt	nt
CN1CCCN(C(=O)c2cc(-c3ccc(Cl)c(Cl)c3Cl)nc3ccccc23)CC1	10	-8*	286	i	i	i
COC(=O)c1ccccc1NC(=O)CSc1nc2cccnc2n1C	3	-5.9*	275	i	i	i
COc1cccc(C2=NOC(C(=O)Nc3cccnc3Cl)C2)c1OC (centres undefined)	3	-11*	253	i	i	i
Cn1c(=O)cc(OCC(=O)NCCC2=CCCCC2)c2ccccc21	3	i	472	i	nt	nt
COc1cc2c(cc1OC)-c1cc(NC3CCCCC3)nc(=O)n1CC2	13	i	286	i	nt	nt
COc1ccc2c(Cl)c(-c3nnc4n3CCCCC4)sc2c1	7	-6.2*	219	i	i	i
Cn1c(CN2CCCCC2)nc2cc(NC(=O)c3ccccc3Cl)ccc21	4	-7.5*	306	i	40%*	i
O=C1NC(Cc2ccccc2)c2nc3ccc(Cl)cc3c(=O)n2-c2ccccc21 (centres undefined)	14	nt	443	nt	nt	nt
Cc1c(NC(=O)/C=C/c2cn(-c3ccccc3)nc2-c2ccccc2)c(=O)n(-c2ccccc2)n1C	4	-5.7*	497	i	65%*	i
CC(Nc1cc(N2CCNCC2)ccc1[N+](=O)[O-])c1ccccc1 (centres undefined)	12	-6.4*	207	i	35%*	2.7*
COC(=O)CCCCCCCCCC[N+]1(C)CCCCC1	26	-5.1*	228	i	42%*	i
COc1ccc([C@@H]2CC=C(C(=O)O)[C@H](c3ccccc3F)N2S(=O)(=O)c2ccccc2C)cc1	-2	i	653	i	nt	nt
C=CCNc1nc(SC)nc2ccsc12	8	-11*	496	i	3.0%*	i
O=C(NNC(=S)Nc1ccc(F)cc1)c1cccc([N+](=O)[O-])c1	3	i	304	i	nt	nt
CC(=O)c1ccc(OCC(=O)N(C2CCCCC2)C2CCS(=O)(=O)C2)cc1 (centres undefined)	-8	i	186	i	nt	nt
O=C(C[n+]1cccc(Br)c1)c1cccs1	23	-9.2*	174	i	26%*	i
SMILES	VLA-4 inh	CHT inh	T cell modulator	CHT PAM	CHT inh conf	HEK293 MPD ctr
COCCN(C(=O)CSc1nnc(-c2ccc(C)c(C)c2)o1)c1c(N)n(CC(C)C)c(=O)[nH]c1=O	21	-6.3*	196	i	19%*	i
COc1cccc(-c2sc3ccc(OC)cc3c2-c2cc(F)cc(OC)c2)c1	-11	nt	325	nt	nt	nt
CC(Sc1ccccc1F)C(=O)Nc1ccc2c(c1)OCCO2 (centres undefined)	11	nt	309	nt	nt	nt
O=C(NC1CCCCC1)C(c1ccc2ncccc2c1)N(Cc1ccc2c(c1)OCO2)C(=O)c1cccs1 (centres undefined)	-7	-10*	210	i	25%*	i
CCC(C(=O)NCc1ccccc1OC)c1ccccc1 (centres undefined)	2	i	357	i	i	i
C[n+]1ccccc1/C=C/c1c(F)cccc1F	-1	i	155	i	nt	nt
CCSc1nnc(NC(=O)C(C)(C(F)(F)F)C(F)(F)F)s1	5	-8.8*	163	i	70%*	i
Cc1ccc(C2CC2C(=O)NNC(=S)Nc2cccc(Cl)c2)cc1 (centres undefined)	10	-12*	264	i	43%*	i
CCOCCCNS(=O)(=O)c1ccc(NC(=O)c2ccc([N+](=O)[O-])cc2Cl)cc1	17	-10*	362	i	-5.7%*	i
O=C(c1ccco1)N1CCN(C(c2cccs2)c2nnnn2C2CCCC2)CC1 (centres undefined)	-2	-7.8*	518	i	i	i
O=S(=O)(c1ccccc1F)N1CCN(CCc2ccccc2)CC1	5	-6.8*	92	i	48%*	i
COc1ccc(C(=O)C2CCCN(C(=O)C3=CCCC3)C2)c(C)c1 (centres undefined)	-3	-5*	150	i	35%*	i
Nc1cc(S(=O)(=O)N2CCCCC2)ccc1Oc1ccc(Cl)cc1	14	-9.4*	584	i	i	i
Cc1ccccc1Nc1c(-c2ccncc2)nc2ccc(Br)cn12	17	-6.9*	176	i	51%*	i
O=C(Nc1nc(-c2ccccc2)cs1)c1ccc(=O)[nH]c1	0	-6*	358	i	70%*	i
CCn1ncc([C@@H]2C[C@H]3CN(Cc4cccc(Cl)c4)C(=O)[C@]34CCCN24)c1C	-7	i	179	i	nt	nt
COc1ccc(CN(C)c2ncnc3sccc23)c(OC)c1OC	1	i	259	i	65%*	i
CCC(Oc1ccccc1)C(=O)Nc1nnc(C(F)(F)F)s1 (centres undefined)	-8	-5.1*	210	i	i	i
Cc1ccc(S(=O)(=O)Nc2cc(C(=O)NCCN3CCCC3)ccc2N2CCCCC2)cc1	-6	-8.6*	218	i	23%*	3.8*
CC(C)c1ccc(S(=O)(=O)/N=C2\C=C(NS(=O)(=O)c3ccccc3)C(=O)c3ccccc32)cc1	-8	-10*	84	i	39%*	i
CC(C)c1ccc(C(N)=S)cc1	0	i	0	i	nt	nt
